Converted amounts (≈) assume the structure as drawn.
Assays:
Escherichia coli [1] = assay: Minimum inhibitory concentration against cell wall biosynthesis of Escherichia coli GC 4560; assay type: functional
[2] = target: T1, UDP-N-acetylenolpyruvoylglucosamine reductase (Escherichia coli K-12, UniProt P08373); assay: Inhibitory concentration against MurB enzyme in Escherichia coli
T1 sequence (P08373 whole entry): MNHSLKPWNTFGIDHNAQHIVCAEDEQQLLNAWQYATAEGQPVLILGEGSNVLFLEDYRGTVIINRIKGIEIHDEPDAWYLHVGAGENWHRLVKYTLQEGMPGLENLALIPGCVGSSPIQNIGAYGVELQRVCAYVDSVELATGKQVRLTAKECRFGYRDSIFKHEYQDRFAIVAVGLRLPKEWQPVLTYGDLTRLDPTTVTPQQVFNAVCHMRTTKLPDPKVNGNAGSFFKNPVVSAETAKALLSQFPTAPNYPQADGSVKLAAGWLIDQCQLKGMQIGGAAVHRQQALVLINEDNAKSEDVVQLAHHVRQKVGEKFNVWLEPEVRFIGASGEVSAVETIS
How it was run: (§1)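 Enzyme (20 nM) preincubated 20 min with inhibitor, then substrates added to final 50 µM EP-UNAG and 100 µM NADPH. Activity followed spectrophotometrically. At least six inhibitor concentrations between 1.5 and 50 µM per compound. IC50 from sigmoid Hill curve fit (0–100).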

Streptococcus pneumoniae [3] = assay: Minimum inhibitory concentration against cell wall biosynthesis of penicillin resistant Streptococcus pneumoniae GC 1894 (PRSP); assay type: functional
How it was run: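 Broth microdilution per NCCLS M7-A3, using Mueller–Hinton broth supplemented with 5% sheep blood. Agents tested as 2-fold serial dilutions, with a final inoculum of 1–5 × 10^5 CFU/mL.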

[4] = Minimum inhibitory concentration against cell wall biosynthesis of methicillin-susceptible Coagulase negative staphylococcus GC 646 (MSCNS); assay type: functional
How it was run: (§2)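 Broth microdilution per NCCLS M7-A3. Mueller–Hinton broth for staphylococci and enterococci, 2-fold serial dilutions of agent. Final inoculum 1–5 × 10^5 CFU/mL.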

Escherichia coli [5] = assay: Minimum inhibitory concentration against cell wall biosynthesis of Escherichia coli GC 4559; assay type: functional; how it was run: as §2
Enterococcus faecalis [6] = assay: Minimum inhibitory concentration against cell wall biosynthesis of vancomycin susceptible (ATCC) Enterococcus faecalis GC 4555; assay type: functional; how it was run: as §2
[7] = target: UDP-N-acetylglucosamine 1-carboxyvinyltransferase (Escherichia coli K-12, UniProt P0A749); assay: Inhibitory concentration against MurA enzyme in Escherichia coli
Chain of UDP-N-acetylglucosamine 1-carboxyvinyltransferase (P0A749 whole entry): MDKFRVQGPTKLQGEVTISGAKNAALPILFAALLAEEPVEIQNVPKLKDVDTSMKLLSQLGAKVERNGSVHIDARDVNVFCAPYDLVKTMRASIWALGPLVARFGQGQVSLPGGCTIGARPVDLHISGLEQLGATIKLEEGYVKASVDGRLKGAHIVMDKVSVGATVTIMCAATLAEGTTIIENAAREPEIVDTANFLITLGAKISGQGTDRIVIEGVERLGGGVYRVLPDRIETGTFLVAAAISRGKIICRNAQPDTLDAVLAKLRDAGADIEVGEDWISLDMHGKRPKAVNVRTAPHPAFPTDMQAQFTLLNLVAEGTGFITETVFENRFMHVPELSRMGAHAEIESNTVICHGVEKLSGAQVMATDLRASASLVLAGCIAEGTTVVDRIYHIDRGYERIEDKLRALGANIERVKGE
How it was run: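 Enzyme preincubated with inhibitor 10 min at 37 °C before substrates were added. Reaction ran 30 min at 37 °C and was stopped with malachite green reagent (0.03% malachite green, 1.4% ammonium molybdate, 1.3 N HCl) for phosphate read-out.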

Staphylococcus aureus [8] = assay: Minimum inhibitory concentration against cell wall biosynthesis of methicillin susceptible Staphylococcus aureus GC 4543; assay type: functional
How it was run: (§3)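 Broth microdilution per NCCLS M7-A3 in Mueller–Hinton broth, aerobic. Agents tested as 2-fold serial dilutions, with a final inoculum of 1–5 × 10^5 CFU/mL. Plates incubated 18–22 h at 35 °C in ambient air. MIC read as the endpoint.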

Staphylococcus aureus [9] = assay: Minimum inhibitory concentration against cell wall biosynthesis of methicillin resistant Staphylococcus aureus GC 1131; assay type: functional; how it was run: as §3
Streptococcus pneumoniae [10] = assay: Minimum inhibitory concentration against cell wall biosynthesis of penicillin resistant Streptococcus pneumoniae GC 1894 (PRSP) in the presence of 4% bovine serum albumin; assay type: functional
[11] = target: T2, UDP-N-acetylenolpyruvoylglucosamine reductase (Staphylococcus aureus, UniProt P61431); assay: Inhibitory concentration against MurB enzyme in Staphylococcus aureus; how it was run: as §1
T2 sequence (P61431 whole entry): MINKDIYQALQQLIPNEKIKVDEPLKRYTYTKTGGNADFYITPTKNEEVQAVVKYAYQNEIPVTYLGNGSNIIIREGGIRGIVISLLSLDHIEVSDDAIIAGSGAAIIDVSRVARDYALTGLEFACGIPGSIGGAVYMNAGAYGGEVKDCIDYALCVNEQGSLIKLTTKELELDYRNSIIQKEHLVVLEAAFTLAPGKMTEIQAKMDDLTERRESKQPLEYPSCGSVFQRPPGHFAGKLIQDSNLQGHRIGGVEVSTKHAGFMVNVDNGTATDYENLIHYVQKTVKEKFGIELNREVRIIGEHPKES

Enterococcus faecalis [12] = assay: Minimum inhibitory concentration against cell wall biosynthesis of vancomycin resistant Enterococcus faecalis GC 2242 (VRE); assay type: functional; how it was run: as §3

Structure (SMILES) | MIC (Escherichia coli [1]) [µM] | IC50 [2] [µM] | MIC (Streptococcus pneumoniae [3]) [µM] | MIC [4] [µM] | MIC (Escherichia coli [5]) [µM] | MIC (Enterococcus faecalis [6]) [µM] | IC50 [7] [µM] | MIC (Staphylococcus aureus [8]) [µM] | MIC (Staphylococcus aureus [9]) [µM] | MIC (Streptococcus pneumoniae [10]) [µM] | IC50 [11] [µM] | MIC (Enterococcus faecalis [12]) [µM]
O=C1C(Cc2ccccc2)C(=O)N(c2ccc(Cl)cc2)N1c1ccc(Cl)cc1 | > 200 | > 50 | 200 (≈ 82.3 µg/mL) | > 200 | > 200 | > 200 | > 50 | 200 (≈ 82.3 µg/mL) | 200 (≈ 82.3 µg/mL) | > 200 |  | 
COc1cccc(CC2C(=O)N(c3ccc(Cl)cc3)N(c3ccc(Cl)cc3)C2=O)c1 | > 200 | 50 | 200 (≈ 88.3 µg/mL) | 200 (≈ 88.3 µg/mL) | > 200 | > 200 | > 50 | > 200 |  | > 200 |  | 
O=C1C(Cc2ccc(Cl)cc2Cl)C(=O)N(c2ccc(Cl)cc2)N1c1ccc(Cl)cc1 | 100 (≈ 48 µg/mL) | 11 | 12.5 (≈ 6 µg/mL) | 50 (≈ 24 µg/mL) | > 200 | 100 (≈ 48 µg/mL) | > 50 | 50 (≈ 24 µg/mL) | 50 (≈ 24 µg/mL) | > 200 | 29 | 50 (≈ 24 µg/mL)
O=C1C(CCCc2ccccc2)C(=O)N(c2ccc(Cl)cc2)N1c1ccc(Cl)cc1 | 200 (≈ 87.9 µg/mL) | 10 | 25 (≈ 11 µg/mL) | > 200 | > 200 | > 200 | 44.3 | 200 (≈ 87.9 µg/mL) | 200 (≈ 87.9 µg/mL) | > 200 |  | 200 (≈ 87.9 µg/mL)
CC1(CCCCCCc2ccccc2)C(=O)N(c2ccc(Cl)cc2)N(c2ccc(Cl)cc2)C1=O | 200 (≈ 99.1 µg/mL) | > 50 | 0.78 (≈ 0.386 µg/mL) | > 200 | > 200 | 200 (≈ 99.1 µg/mL) | > 50 | > 200 |  | > 200 | > 50 | 100 (≈ 49.5 µg/mL)
O=C1C(Cc2ccccc2Cl)C(=O)N(c2ccc(Cl)cc2)N1c1ccc(Cl)cc1 | > 200 | > 50 | 12.5 (≈ 5.57 µg/mL) | > 200 | > 200 | > 200 | > 50 | > 200 |  | > 200 | > 50 | 
O=C1C(CCOCc2ccccc2)C(=O)N(c2ccc(Cl)cc2)N1c1ccc(Cl)cc1 | 200 (≈ 91.1 µg/mL) | 11 | 25 (≈ 11.4 µg/mL) | 200 (≈ 91.1 µg/mL) | > 200 | 200 (≈ 91.1 µg/mL) | 33.4 | 200 (≈ 91.1 µg/mL) | 100 (≈ 45.5 µg/mL) | > 200 | 11 | 100 (≈ 45.5 µg/mL)
O=C1C(Cc2cccc(C(F)(F)F)c2)C(=O)N(c2ccc(Cl)cc2)N1c1ccc(Cl)cc1 | > 200 | 18 | 50 (≈ 24 µg/mL) | > 200 | > 200 | > 200 | > 50 | > 200 |  | > 200 |  | 
Cc1c(OCC(=O)c2ccc(F)cc2F)n(-c2ccc(Cl)cc2)n(-c2ccc(Cl)cc2)c1=O | > 200 | > 50 |  | > 200 | > 200 | > 200 | > 50 |  |  |  | > 50 | 
O=C1C(CCCCCc2ccccc2)C(=O)N(c2ccc(Cl)cc2)N1c1ccc(Cl)cc1 | > 200 | 10 | 25 (≈ 11.7 µg/mL) | > 200 | > 200 | 100 (≈ 46.7 µg/mL) | 42.3 | 100 (≈ 46.7 µg/mL) | 200 (≈ 93.5 µg/mL) | > 200 | 32 | 200 (≈ 93.5 µg/mL)
O=C1C(CCCCc2ccccc2)C(=O)N(c2ccc(Cl)cc2)N1c1ccc(Cl)cc1 | > 200 | 5.6 | 25 (≈ 11.3 µg/mL) | 200 (≈ 90.7 µg/mL) | > 200 | 200 (≈ 90.7 µg/mL) | 23.8 | 200 (≈ 90.7 µg/mL) | 200 (≈ 90.7 µg/mL) | > 200 | 6.8 | 100 (≈ 45.3 µg/mL)

Reference: ChEMBL document CHEMBL1145247, “4-Alkyl and 4,4'-dialkyl 1,2-bis(4-chlorophenyl)pyrazolidine-3,5-dione derivatives as new inhibitors of bacterial cell wall biosynthesis” (Bioorg Med Chem Lett, 2005)
